Source: ChEMBL document CHEMBL4321840, “Start Selective and Rigidify: The Discovery Path toward a Next Generation of EGFR Tyrosine Kinase Inhibitors” (J Med Chem, 2019)
Values after ≈ are worked out from the molar mass of the structure shown.

Columns and labels:
[1] = target: T1, Epidermal growth factor receptor (Homo sapiens, UniProt P00533, C797S/EX19DEL/T790M); assay: Inhibition of phosphorylated EGFR del19/T790M/C797S triple mutant (unknown origin) expressed in mouse BaF3 cells incubated for 4 hrs by Alphascreen assay; format: cell-based
[2] = Inhibition of EGFR del19/T790M/C797S triple mutant in mouse BAF3 cells assessed as reduction in cell proliferation incubated for 72 hrs by Celltiter-Glo luminescent cell viability assay; format: cell-based; details: BaF3, 72 h
Method in brief: (§1)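 Murine Ba/F3 cells retrovirally transduced with GFP plus EGFR wt, del19 or del19/T790M/C797S, then puromycin-selected. Mutant lines were made IL-3-independent; wt line grown on EGF without IL-3. EGFR-independent control cells carried GFP-only vector and were kept in IL-3. Seeded at 5x10³/100 µl, treated 72 h at 37 °C, viability read by CellTiter-Glo luminescence. Technical and biological triplicates. Geometric mean of ≥3 independent runs. Selectivity ratio = wt IC50 / del19/T790M/C797S IC50.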

[3] = test system: BaF3; assay: Cytotoxicity against mouse BAF3 cells incubated for 72 hrs by Celltiter-Glo luminescent cell viability assay; format: cell-based; details: BaF3, 72 h
Method in brief: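 Mutant lines were made IL-3-independent; wt line grown on EGF without IL-3. EGFR-independent control cells carried GFP-only vector and were kept in IL-3. Seeded at 5x10³/100 µl, treated 72 h at 37 °C, viability read by CellTiter-Glo luminescence. Technical and biological triplicates. Geometric mean of ≥3 independent runs.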

[4] = Selectivity index, ratio of IC50 for antiproliferative activity against mouse BAF3 cells harboring wild type EGFR to IC50 for antiproliferative activity against mouse BAF3(transformed) cells harboring EGFR del19/T790M/C797S triple mutant incubated for 72 hrs by Celltiter-Glo luminescent cell viability assay; format: functional; method in brief: as §1
[5] = Aqueous solubility of compound in McIlvaine buffer at 1 mg/ml at pH 6.8 by HPLC-DAD/UV analysis; format: physicochemical
Method in brief: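 Solid compound dispensed at 1 mg/mL into aqueous McIlvaine buffer (pH 6.8). Reference sample dissolved in acetonitrile/water (1:1). Dissolved concentration quantified by HPLC-DAD/UV.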

[6] = Protein binding in mouse plasma assessed as free fraction after 3 hrs by HPLC-MS/MS-based equilibrium dialysis method; format: ADME, cell-free
Method in brief: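 Equilibrium dialysis of compound-spiked plasma against Soerensen buffer (pH 7.4) for 3 hours at 37°C. Compound levels in the plasma and buffer sides quantified by HPLC/MS-MS to give the bound and free fractions.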

[7] = Apparent permeability of compound at pH 7.4 by LC-MS based PAMPA method; format: ADME
Method in brief: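 PAMPA at pH 7.4. A microfilter disc coated with immobilized artificial phospholipid membrane layers separates donor and acceptor chambers. Compound concentrations in both chambers are followed over time by LC/MS and compared with the donor concentration before incubation.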

[8] = test system: PC-9; assay: Antiproliferative activity against human PC9 cells harboring EGFR del19/T790M/C797S triple mutant incubated for 96 hrs by Celltiter-Glo luminescent cell viability assay; format: functional, cell-based; details: PC-9, 96 h
Method in brief: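 Cells plated in 96-well plates (A431 5000/well in DMEM + 10% FBS + sodium pyruvate; PC-9 del19/T790M/C797S 2000/well in RPMI + 10% FBS). Compound added 24 h after plating, then 96 h at 37°C, 5% CO2. Viability read by CellTiter-Glo luminescence, normalised to DMSO-treated cells, IC50 fitted. Technical and biological triplicates.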

[9] = target: Epidermal growth factor receptor (Homo sapiens, UniProt P00533); assay: Inhibition of human recombinant GST-tagged wild type EGFR expressed in baculovirus expression system assessed as decrease in phosphorylation of ULight-poly-GT using ULight-poly-GT as substrate incubated for 90 mins in presence of ATP by TR-FRET LANCE assay
[10] = target: T1, Epidermal growth factor receptor; assay: Inhibition of GST-fusion tagged EGFR del19/T790M/C797S triple mutant (unknown origin) (696 to 1022 residues) expressed in insect cells assessed as decrease in phosphorylation of ULight-poly-GT using poly-GT as substrate in presence of ATP
[11] = target: Epidermal growth factor receptor (Homo sapiens, UniProt P00533, C797S/L858R/T790M); assay: Inhibition of GST-fusion tagged EGFR L858R/T790M/C797S triple mutant (unknown origin) (696 to 1022 residues) expressed in insect cells assessed as decrease in phosphorylation of ULight-poly-GT using poly-GT as substrate in presence of ATP
[12] = test system: A-431; assay: Antiproliferative activity against human A431 cells harboring EGFR wild type incubated for 96 hrs by Celltiter-Glo luminescent cell viability assay; format: functional, cell-based; details: A-431, 96 h
[13] = Inhibition of EGFR del19 mutant in mouse BAF3 cells incubated for 72 hrs by Celltiter-Glo luminescent cell viability assay; format: cell-based; details: BaF3, 72 h; method in brief: as §1
[14] = Volume of distribution in NMRI mouse at 10 mg/kg, po or 1 mg/kg, iv; format: ADME, organism-based; details: in vivo
Method in brief: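 NMRI mice (n=3 per group) dosed orally at 10 mg/kg or intravenously at 1 mg/kg. Five plasma samples per mouse at set time points. Plasma protein precipitated with acetonitrile, compound quantified by LC-MS/MS against a calibration curve.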

[15] = test system: PC-9; assay: Antitumor activity against human PC9 cells harboring del19/T790M/C797S triple mutant xenografted in BomTac:NMRI-Foxn1nu mouse assessed as tumor growth inhibition at 10 mg/kg, po qd administered for 19 days relative to control; format: functional; details: PC-9, po, 456 h, read-out: TGI
Method in brief: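 Female BomTac:NMRI-Foxn1nu mice, 6-8 weeks old, implanted s.c. with 5×10⁶ PC-9 del19/T790M/C797S cells. Randomized by tumor size on day 7 (N=8 per treated group, N=10 vehicle). […] Tumor size and body weight measured three times weekly. Tumor volumes compared by one-sided decreasing Mann–Whitney test.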

[16] = species: Homo sapiens; assay: Selectivity ratio of IC50 for inhibition of human recombinant GST-tagged wild type EGFR expressed in baculovirus expression system to IC50 for inhibition of GST-fusion tagged EGFR del19/T790M/C797S triple mutant (unknown origin) (696 to 1022 residues) expressed in insect cells
Method in brief: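 TR-FRET kinase assays on ULight-poly-GT substrate (200 nM) with ATP 100 µM, final enzyme 1.5 nM (wt) or 15 nM (del746-750/T790M/C797S). Buffer was HEPES pH 7.3, MgCl2, EGTA, Tween 20, DTT. Reaction ran 90 min at room temperature and was stopped with EDTA plus Eu-anti-pTyr antibody, read after 60 min. Top concentration 100 µM with eleven fivefold dilutions in duplicate. IC50 from a 4-parameter logistic fit; ratio is wt IC50 over mutant IC50.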

[17] = Hepatic clearance in human cryopreserved hepatocytes at 1 uM measured after 240 mins by LC-MS/MS analysis relative to hepatic blood flow; format: ADME, cell-based, Hepatocyte; details: read-out: CLH
Method in brief: (§2)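 Compound (1 µM) incubated with cryopreserved hepatocytes. Depletion followed over 240 min by LC/MS/MS quantitation. In vivo hepatic clearance predicted with the well-stirred model and expressed as percent of hepatic blood flow (%QH).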

[18] = Hepatic clearance in mouse cryopreserved hepatocytes at 1 uM measured after 240 mins by LC-MS/MS analysis relative to hepatic blood flow; format: ADME, cell-based, Hepatocyte; details: read-out: CLH; method in brief: as §2
[19] = Protein binding in human plasma assessed as free fraction after 3 hrs by HPLC-MS/MS-based equilibrium dialysis method; format: ADME, cell-free
Method in brief: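 Equilibrium dialysis: human plasma spiked with compound and dialyzed against Soerensen buffer (pH 7.4) for 3 h at 37 °C. Compound in plasma and buffer quantified by HPLC/MS-MS to calculate binding and free fraction.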

Chain of Epidermal growth factor receptor (Homo sapiens, UniProt P00533, C797S/L858R/T790M) (P00533 25-1210 T790M/C797S/L858R limits assumed): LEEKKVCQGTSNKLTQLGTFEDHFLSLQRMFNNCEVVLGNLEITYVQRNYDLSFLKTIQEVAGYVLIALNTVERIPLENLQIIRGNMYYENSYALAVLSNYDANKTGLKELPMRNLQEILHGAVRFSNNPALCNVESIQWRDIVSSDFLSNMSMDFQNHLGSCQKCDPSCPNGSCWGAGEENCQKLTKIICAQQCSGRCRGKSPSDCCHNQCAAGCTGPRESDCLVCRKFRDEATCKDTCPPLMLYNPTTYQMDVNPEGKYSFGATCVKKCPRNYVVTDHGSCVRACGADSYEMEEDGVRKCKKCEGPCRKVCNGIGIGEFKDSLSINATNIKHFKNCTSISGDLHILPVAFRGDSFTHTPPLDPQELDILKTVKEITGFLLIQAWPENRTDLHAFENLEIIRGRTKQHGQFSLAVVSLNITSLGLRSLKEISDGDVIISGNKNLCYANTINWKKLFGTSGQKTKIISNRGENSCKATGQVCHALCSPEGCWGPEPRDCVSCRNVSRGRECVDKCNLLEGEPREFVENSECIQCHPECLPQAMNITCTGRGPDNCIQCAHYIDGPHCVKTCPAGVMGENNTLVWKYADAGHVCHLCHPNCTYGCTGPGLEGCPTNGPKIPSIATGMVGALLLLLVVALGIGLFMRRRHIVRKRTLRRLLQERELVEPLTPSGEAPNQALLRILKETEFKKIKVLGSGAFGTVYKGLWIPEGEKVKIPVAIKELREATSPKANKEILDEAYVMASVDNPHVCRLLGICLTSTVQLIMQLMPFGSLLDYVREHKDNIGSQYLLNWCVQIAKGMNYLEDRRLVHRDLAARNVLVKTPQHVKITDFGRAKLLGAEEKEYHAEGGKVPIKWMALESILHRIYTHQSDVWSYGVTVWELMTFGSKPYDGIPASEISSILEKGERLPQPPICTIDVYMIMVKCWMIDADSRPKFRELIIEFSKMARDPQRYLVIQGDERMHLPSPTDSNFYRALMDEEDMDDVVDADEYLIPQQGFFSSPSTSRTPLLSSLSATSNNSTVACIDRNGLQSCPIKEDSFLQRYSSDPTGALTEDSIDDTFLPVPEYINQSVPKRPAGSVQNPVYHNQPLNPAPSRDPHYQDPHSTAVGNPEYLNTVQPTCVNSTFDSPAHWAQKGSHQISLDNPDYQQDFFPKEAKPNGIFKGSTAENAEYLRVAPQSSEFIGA
T1 sequence (P00533 whole entry, looked up, stated change not applied): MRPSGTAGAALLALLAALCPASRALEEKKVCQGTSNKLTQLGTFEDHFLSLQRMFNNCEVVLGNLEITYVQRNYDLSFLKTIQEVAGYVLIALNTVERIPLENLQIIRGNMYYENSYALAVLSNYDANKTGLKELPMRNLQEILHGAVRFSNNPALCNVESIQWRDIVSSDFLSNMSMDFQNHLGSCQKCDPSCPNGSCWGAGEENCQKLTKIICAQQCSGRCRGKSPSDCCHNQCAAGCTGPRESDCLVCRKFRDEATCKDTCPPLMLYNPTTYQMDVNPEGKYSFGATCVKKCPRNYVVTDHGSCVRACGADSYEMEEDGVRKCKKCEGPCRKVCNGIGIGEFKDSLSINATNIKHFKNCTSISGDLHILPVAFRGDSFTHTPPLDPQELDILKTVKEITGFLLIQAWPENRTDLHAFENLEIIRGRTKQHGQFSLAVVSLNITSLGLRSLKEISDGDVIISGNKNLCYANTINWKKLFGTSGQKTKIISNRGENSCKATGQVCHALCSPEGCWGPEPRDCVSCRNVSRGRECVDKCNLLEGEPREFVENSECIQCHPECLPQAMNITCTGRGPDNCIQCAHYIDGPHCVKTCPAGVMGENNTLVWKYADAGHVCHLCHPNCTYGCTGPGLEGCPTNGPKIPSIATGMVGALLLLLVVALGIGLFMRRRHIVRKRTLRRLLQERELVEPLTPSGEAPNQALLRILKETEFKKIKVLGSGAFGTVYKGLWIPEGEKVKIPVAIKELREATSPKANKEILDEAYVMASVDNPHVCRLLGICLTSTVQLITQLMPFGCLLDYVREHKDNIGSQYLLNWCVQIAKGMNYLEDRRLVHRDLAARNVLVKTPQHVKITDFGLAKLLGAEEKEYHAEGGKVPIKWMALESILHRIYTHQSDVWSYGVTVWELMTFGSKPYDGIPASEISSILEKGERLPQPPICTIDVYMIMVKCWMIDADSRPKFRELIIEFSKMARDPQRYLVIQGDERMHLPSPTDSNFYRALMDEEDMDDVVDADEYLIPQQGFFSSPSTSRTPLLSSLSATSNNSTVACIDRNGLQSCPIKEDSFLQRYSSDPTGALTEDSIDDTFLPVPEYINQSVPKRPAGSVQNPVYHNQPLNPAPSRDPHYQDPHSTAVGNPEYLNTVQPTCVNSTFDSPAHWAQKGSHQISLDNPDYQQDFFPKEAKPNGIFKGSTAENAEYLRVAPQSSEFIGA
Chain of Epidermal growth factor receptor (Homo sapiens, UniProt P00533) (P00533 whole entry, the tested form may be a part): as the sequence (P00533 whole entry, looked up, stated change not applied) above

IC50 [1]	IC50 [9]	IC50 [10]	SMILES	IC50 [2]	IC50 [3]	Ratio IC50 [4]	other results
0.001 µM			Cc1cc2cc(n1)-c1cnn(C)c1OCCCCCN1/C(=N/C2=O)Nc2ccccc21	0.005 µM	1.7 µM	460	
			C=CC(=O)Nc1cc(Nc2nccc(-c3cn(C)c4ccccc34)n2)c(OC)cc1N(C)CCN(C)C [OSIMERTINIB]	0.78 µM	1.1 µM		solubility [5]: 0.086 mg/mL (≈ 172 µM); fraction unbound at 3 h [6]: < 0.1; Papp [7]: 27 nm/s; IC50 [8]: > 1 µM
0.043 µM	> 100 µM	0.072 µM	Cn1cc(-c2cc(C(=O)/N=c3\[nH]c4ccccc4n3CC(C)(C)O)ccn2)cn1	0.333 µM	8.9 µM		IC50 [11]: 0.519 µM
			Cc1cc2cc(n1)-c1cnn(C)c1OCCC[C@@H](C)CN1/C(=N/C2=O)Nc2ccc(CN3CCN(C)CC3)cc21	0.0002 µM	1.1 µM		solubility [5]: 0.095 mg/mL (≈ 175 µM); Papp [7]: 53 nm/s; IC50 [8]: 0.0013 µM; IC50 [12]: 0.2 µM; IC50 [13]: 0.001 µM; Vd [14]: 4.2 L/kg; inhibition in vivo at 10 mg/kg [15]: 121%
0.022 µM	> 100 µM	0.035 µM	CC(C)(O)Cn1/c(=N/C(=O)c2ccnc(-c3ccccc3)c2)[nH]c2ccccc21	0.15 µM	> 25 µM		
0.0008 µM			Cc1cc2cc(n1)-c1cnn(C)c1OCCC[C@@H](C)CN1/C(=N/C2=O)Nc2ccccc21	0.001 µM	1 µM	>1000	solubility [5]: < 0.0001 mg/mL; hepatic extraction ratio at 4 h, 1 µM [17]: 0.12; hepatic extraction ratio at 4 h, 1 µM [18]: 0.47; fraction unbound at 3 h [6]: < 0.3; fraction unbound at 3 h [19]: 0.5; Papp [7]: 2 nm/s
0.001 µM		≤ 0.003 µM	COc1ccncc1-c1cc(C(=O)/N=c2\[nH]c3ccccc3n2CC(C)(C)O)ccn1	0.051 µM	0.99 µM		
0.003 µM			O=C1/N=C2\Nc3ccccc3N2CCCCCOc2ccccc2-c2cc1ccn2	0.027 µM	1.6 µM	48	
0.0012 µM			Cn1ncc2c1OCCCCCN1/C(=N/C(=O)c3cc(F)nc-2c3)Nc2ccccc21	0.006 µM	0.33 µM	45	
			CC(C)(O)Cn1/c(=N/C(=O)c2ccnc(-c3cccnc3)c2)[nH]c2ccccc21	0.27 µM			
1.4 µM	> 100 µM	0.173 µM	CC(C)(O)Cn1/c(=N/C(=O)c2cccc(-c3cccnc3)c2)[nH]c2ccccc21				IC50 [11]: 2.7 µM

SMILES	IC50 [1]	IC50 [9]	IC50 [10]	IC50 [2]	IC50 [3]	Ratio IC50 [4]	other results
CC(C)(O)Cn1/c(=N/C(=O)c2cc(F)cc(-c3cccnc3)c2)[nH]c2ccccc21	0.79 µM	> 100 µM	0.25 µM				IC50 [11]: 2.1 µM; Ratio IC50 [16]: > 400
